Converted amounts (≈) assume the structure as drawn.
How the values were obtained:
[1] = test system: Vesicular stomatitis virus; experiment: Minimum inhibitory concentration required to reduce vesicular stomatitis virus induced cytopathogenicity by 50% in primary rabbit kidney cells (PRK); assay type: functional
[2] = Dose required to inhibit Human T-Lymphoblast (Molt/4F) cell proliferation by 50%; assay type: functional; conditions: read-out: CD50 (the source's name)
[3] = test system: Human alphaherpesvirus 2; experiment: Minimum inhibitory concentration required to reduce herpes simplex virus-2(G) induced cytopathogenicity by 50% in primary rabbit kidney cells (PRK); assay type: functional
How it was run: (§1)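 Cell cultures (PRK, HeLa or Vero B) are infected at 100 × CCID50. Cytopathogenicity is recorded once it reaches completion in the untreated virus-infected controls. The minimum inhibitory concentration is given in μg/mL.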

[4] = test system: Mammalian orthoreovirus 1; experiment: Minimum inhibitory concentration required to reduce reovirus-1 induced cytopathogenicity by 50% in african green monkey (VeroB)cells; assay type: functional; how it was run: as §1
[5] = test system: Vero; experiment: Minimum cytotoxic concentration required to cause a microscopically detectable alteration of normal cell morphology and show antiviral activity in african green monkey (Vero B) cells; assay type: functional; conditions: Chlorocebus sabaeus
[6] = test system: Vero; experiment: Minimum inhibitory concentration required to reduce parainfluenza virus-3 induced cytopathogenicity by 50% in african green monkey (VeroB) cells; assay type: functional, Human respirovirus 3; conditions: Chlorocebus sabaeus; how it was run: as §1
[7] = test system: Human alphaherpesvirus 1; experiment: Minimum inhibitory concentration required to reduce herpes simplex virus-1 (KOS) induced cytopathogenicity by 50% in primary rabbit kidney cells(PRK); assay type: functional; how it was run: as §1
[8] = test system: Sindbis virus; experiment: Minimum inhibitory concentration required to reduce Sindbis virus induced cytopathogenicity by 50% in african green monkey (VeroB) cells; assay type: functional; how it was run: as §1
[9] = test system: HeLa; experiment: Minimum inhibitory concentration required to reduce Coxsackie virus B4 induced cytopathogenicity by 50% in HeLa cells; assay type: functional; conditions: Homo sapiens; how it was run: as §1
[10] = test system: Raji; experiment: Dose required to inhibit Human B-Lymphoblast (Raji) cell proliferation by 50%; assay type: functional; conditions: read-out: CD50 (the source's name)
[11] = test system: L1210; experiment: Dose required to inhibit Murine leukemia (L1210) cell proliferation by 50%; assay type: functional; conditions: Mus musculus, read-out: CD50 (the source's name)
[12] = test system: Nucleic Acid; experiment: Association constant against polynucleotide poly (dG-dC); assay type: nucleic-acid assay
How it was run: (§2)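 Competition with ethidium bromide binding at 25 °C in 0.01 M cacodylate buffer, pH 7.0, with 1.26 μM ethidium bromide and 1 μM polynucleotide. Bound ethidium is estimated from its fluorescence increase (V = 34 for poly(dA-dT), 25 for poly(dG-dC)). IC50 for 50% ethidium displacement comes from a fitted competition sigmoid. Kapp is calculated from IC50 assuming a binding size of four base pairs.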

[13] = test system: Semliki Forest virus; experiment: Minimum inhibitory concentration required to reduce semliki forest virus induced cytopathogenicity by 50% in african green monkey (VeroB) cells; assay type: functional; how it was run: as §1
[14] = test system: HeLa; experiment: Minimum cytotoxic concentration required to cause a microscopically detectable alteration of normal cell morphology and show antiviral activity in HeLa cells; assay type: functional; conditions: Homo sapiens
How it was run: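 HeLa cell cultures exposed to compound for the same duration as the antiviral assay, then examined microscopically. The minimum cytotoxic concentration is the lowest level causing detectable alteration of normal cell morphology. Values are in μg/mL.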

[15] = test system: Nucleic Acid; experiment: Association constant against the polynucleotide poly (dA-dT).; assay type: nucleic-acid assay; how it was run: as §2
[16] = species: Oryctolagus cuniculus; experiment: Minimum cytotoxic concentration required to cause a microscopically detectable alteration of normal cell morphology and show antiviral activity in primary rabbit kidney (PRK) cells; assay type: functional
[17] = test system: Vero; experiment: Minimum inhibitory concentration required to reduce Coxsackie virus B4 induced cytopathogenicity by 50% in african green monkey (VeroB) cells; assay type: functional, Coxsackievirus B4; conditions: Chlorocebus sabaeus; how it was run: as §1
[18] = test system: FM3A; experiment: In vitro inhibition of FM3A (murine mammary carcinoma) cell proliferation.; assay type: functional; conditions: Mus musculus, read-out: CD50 (the source's name)
[19] = test system: Nucleic Acid; experiment: Ratio of association constant of poly (dA-dT) and poly (dG-dC); assay type: nucleic-acid assay
How it was run: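 Kapp for poly(dA-dT) and for poly(dG-dC) is each determined by ethidium bromide competition in 0.01 M cacodylate, pH 7.0, 25 °C, with 1.26 μM ethidium and 1 μM polynucleotide. IC50 comes from a fitted competition sigmoid and is converted to Kapp assuming a four-base-pair binding size. The ratio is taken between the two polynucleotides.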

SMILES | MIC [1] [µg/mL] | CC50 [2] [µg/mL] | MIC [3] [µg/mL] | MIC [4] [µg/mL] | MCC [5] [µg/mL] | MIC [6] [µg/mL] | MIC [7] [µg/mL] | MIC [8] [µg/mL] | MIC [9] [µg/mL] | CC50 [10] [µg/mL] | CC50 [11] [µg/mL] | K app [12] [M⁻¹] | MIC [13] [µg/mL] | MCC [14] [µg/mL] | K app [15] [M⁻¹] | MCC [16] [µg/mL] | MIC [17] [µg/mL] | CC50 [18] [µg/mL] | Ratio [19]
CC(NC(=O)c1cc(NC(=O)c2cc(NC(=O)CNC(=N)N)cn2C)cn1C)C(=O)O (stereo not given) | > 200 | > 100 | > 200 | > 200 | > 200 | > 200 | > 200 | > 200 | > 200 | > 100 | > 100 | < 100 | > 200 | > 200 | < 100 | >200 | > 200 | > 100 | –
Cn1cc(NC(=O)c2cc([N+](=O)[O-])cn2C)cc1C(=O)NCCCNCCCCN | > 100 | > 100 | > 200 | > 200 | > 400 | > 200 | > 200 | > 400 | > 400 | > 100 | > 100 | 82000 | > 400 | > 400 | 440000 | >200 | > 200 | – | 5.37
Cn1c(C(=O)NCCC(=N)N)ccc1[N+](=O)[O-] | > 400 | > 50 | > 100 | > 100 | > 400 | 100 (≈ 418 µM) | > 200 | > 200 | > 400 | > 50 | > 50 | < 100 | > 200 | > 400 | < 100 | >400 | > 100 | – | –
Cn1cc(NC(=O)c2cc(NC(=O)c3cc(NC=O)cn3C)cn2C)cc1C(=O)NCCC(=N)N | – | – | – | – | – | – | – | – | – | – | – | 25000 | – | – | 8.5e+07 | – | – | – | 3400
CC(NC(=O)C(C)NC(=O)c1cc(NC(=O)c2cc(NC(=O)CNC(=N)N)cn2C)cn1C)C(=O)O (stereo not given) | > 400 | > 100 | > 400 | > 200 | > 400 | > 400 | > 400 | > 400 | > 400 | > 100 | > 100 | 1200 | > 400 | > 400 | 1200 | >400 | > 400 | > 100 | 1
C[C@H](NC(=O)c1cc(NC(=O)c2cc(NC(=O)CNC(=N)N)cn2C)cn1C)C(=O)N[C@@H](C)C(=O)N[C@@H](C)C(=O)OC(C)(C)C | > 200 | > 100 | > 100 | > 200 | > 400 | > 400 | > 100 | > 400 | > 400 | > 100 | > 100 | 3300 | > 400 | > 400 | 20000 | 400 | > 200 | > 100 | 6.06
Cn1cc([N+](=O)[O-])cc1C(=O)O | > 400 | > 100 | > 400 | > 400 | > 400 | > 400 | > 400 | > 400 | > 400 | > 100 | > 100 | – | > 400 | > 400 | – | >400 | > 200 | > 100 | –
